# Data from ChEMBL document CHEMBL1131436, “Repaglinide and related hypoglycemic benzoic acid derivatives” (1998).
# Assays:
# Rattus norvegicus [1] = assay: Maximum % decrease of blood glucose (deltaBG) was observed within 4 hour after administration orally at 1 mg/kg dose to fasted adult female rats versus a control group; type: functional; settings: route oral
# In short: (§1)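 Female Wistar rats (Chbb THOM, SPF, 200-220 g), fasted 24 h, dosed orally by gavage as suspension in 1.5% Tylose methylcellulose (10 mL/kg). Whole blood from retrobulbar plexus under light halothane, deproteinized with 0.33 M HClO4; glucose by hexokinase/G6PDH, hourly up to 4 h. % decrease vs control group (N = 7), Student's t-test, P ≤ 0.05.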
# Rattus norvegicus [2] = assay: Maximum % decrease of blood glucose (deltaBG) was observed within 4 hour after administration orally at 0.1 mg/kg dose to fasted adult female rats versus a control group; type: functional; settings: route oral; in short: as §1
# Rattus norvegicus [3] = assay: Half-maximal effective dose was measured on rat blood glucose after administrating at 4 hr; type: functional
# In short: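 Adult fasted female Wistar rats (Chbb THOM, SPF, 200-220 g), food withdrawn 24 h; oral gavage of suspension in 1.5% Tylose (methylcellulose), 10 mL/kg. Retrobulbar blood under light halothane; glucose by hexokinase/G6PDH after HClO4 deproteinization, hourly to 4 h. ED50 from fit of glucose vs dose, y = b + [a × k/(k + x^nH)], Hill coefficient nH.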
# Rattus norvegicus [4] = assay: Maximum % decrease of blood glucose (deltaBG) was observed within 4 hour after administration orally at 5 mg/kg dose to fasted adult female rats versus a control group; type: functional; settings: route oral; in short: as §1
# Rattus norvegicus [5] = assay: Maximum % decrease of blood glucose (deltaBG) was observed within 4 hour after administration orally at 0.5 mg/kg dose to fasted adult female rats versus a control group; type: functional; settings: route oral; in short: as §1
# Rattus norvegicus [6] = assay: Maximum % decrease of blood glucose (deltaBG) was observed within 4 hour after administration orally at 10 mg/kg dose to fasted adult female rats versus a control group; type: functional; settings: route oral; in short: as §1
# Rattus norvegicus [7] = assay: Maximum % decrease of blood glucose (deltaBG) was observed within 4 hour after administration orally at 1 mg/kg dose to fasted adult female rats versus a control group; NS =' not significant'; type: functional, organism-based; design: dose 1 mg/kg; in short: as §1
# Rattus norvegicus [8] = assay: Maximum % decrease of blood glucose (deltaBG) was observed within 4 hour after administration orally at 25 mg/kg dose to fasted adult female rats versus a control group; NS =' not significant'; type: functional, organism-based; design: dose 25 mg/kg; in short: as §1
# Rattus norvegicus [9] = assay: Maximum % decrease of blood glucose (deltaBG) was observed within 4 hour after administration orally at 25 mg/kg dose to fasted adult female rats versus a control group; type: functional; settings: route oral; in short: as §1
# [10] = Rattus norvegicus, Blood, 4 h, read-out: ED50
compound,measurement,setting,value
CC(NC(=O)Cc1ccc(C(=O)O)cc1)c1ccccc1N1CCCCC1 (stereo not drawn),Delta BG,Rattus norvegicus [1],-41%
same,Delta BG,Rattus norvegicus [2],-13%
same,ED50,Rattus norvegicus [3],0.3 mg/kg
same,ED50,Rattus norvegicus [3]; [10],0.3 mg/kg
same,Delta BG,Rattus norvegicus [4],-49%
same,Delta BG,Rattus norvegicus [5],-31%
CC(NC(=O)Cc1ccc(C(=O)O)cc1)c1cc(Cl)ccc1N(C)C (stereo not drawn),Delta BG,Rattus norvegicus [6],-20%
CCOc1cc(CC(=O)NC(CC2CCC2)c2ccccc2N2CCCCC2)ccc1C(=O)O (stereo not drawn),Delta BG,Rattus norvegicus [2],-27%
CCOc1cc(CCNC(=O)c2cc(Cl)ccc2OC)ccc1C(=O)O,Delta BG,Rattus norvegicus [1],-8%
same,Delta BG,Rattus norvegicus [6],-35%
CCCC(CC(=O)Cc1ccc(C(=O)O)cc1)c1ccccc1N1CCCCC1 (stereo not drawn),Delta BG,Rattus norvegicus [6],-11%
CC(NC(=O)Cc1ccc(C(=O)O)cc1)c1ccccc1N1CCCCC1C (stereo not drawn),Delta BG,Rattus norvegicus [1],-13%
same,Delta BG,Rattus norvegicus [6],-43%
O=C(O)c1ccc(CCNC(=O)c2cc(Cl)ccc2N2CCCCCC2)cc1,Delta BG,Rattus norvegicus [1],-16%
CCCC(NC(=O)Cc1ccc(C(=O)O)cc1)c1cc(Cl)ccc1N1CCCCC1 (stereo not drawn),Delta BG,Rattus norvegicus [1],-17%
CCCCC(NC(=O)Cc1ccc(C(=O)O)cc1)c1ccccc1N1CCCCC1 (stereo not drawn),Delta BG,Rattus norvegicus [5],-32%
CCCC(NC(=O)Cc1ccc(C(=O)O)cc1)c1ccccc1C1CCCCC1 (stereo not drawn),Delta BG,Rattus norvegicus [1],-9%
same,Delta BG,Rattus norvegicus [6],-31%
CC(C)(NC(=O)Cc1ccc(C(=O)O)cc1)c1ccccc1N1CCCCC1,Delta BG,Rattus norvegicus [6],-34%
CCCC(NC(=O)Cc1ccc(C(=O)O)cc1)c1ccccc1C1=CCCCC1 (stereo not drawn),Delta BG,Rattus norvegicus [7],Not significant
same,Delta BG,Rattus norvegicus [6],-48%
CC(NC(=O)Cc1ccc(C(=O)O)cc1)c1ccccc1N1CCCCCC1 (stereo not drawn),Delta BG,Rattus norvegicus [4],-29%
CCCCCC(NC(=O)Cc1ccc(C(=O)O)cc1)c1ccccc1N1CCCCC1 (stereo not drawn),Delta BG,Rattus norvegicus [1],-29%
CC(NC(=O)Cc1ccc(C(=O)O)cc1)c1ccccc1N1CCCCCCCC1 (stereo not drawn),Delta BG,Rattus norvegicus [8],Not significant
CCN(CC)c1ccc(Cl)cc1C(=O)NCCc1ccc(C(=O)O)cc1,Delta BG,Rattus norvegicus [9],-35%
CC(C(=O)NCc1ccc(C(=O)O)cc1)c1ccccc1N1CCCCC1 (stereo not drawn),Delta BG,Rattus norvegicus [4],-32%
CCCCC(NC(=O)Cc1ccc(C(=O)O)c(OCC)c1)c1ccccc1N1CCCCC1 (stereo not drawn),Delta BG,Rattus norvegicus [2],-24%
same,Delta BG,Rattus norvegicus [5],-45%
CC(NC(=O)Cc1ccc(C(=O)O)cc1)c1cccc(N2CCCCC2)c1 (stereo not drawn),Delta BG,Rattus norvegicus [9],-15%
O=C(O)c1ccc(CCNC(=O)c2cc(Cl)ccc2N2CCCCCCC2)cc1,Delta BG,Rattus norvegicus [1],-29%
CCCC(NC(=O)Cc1ccc(C(=O)O)c(O)c1)c1ccccc1N1CCCCC1 (stereo not drawn),Delta BG,Rattus norvegicus [7],Not significant
same,Delta BG,Rattus norvegicus [6],-47%
C=C(C)C[C@H](NC(=O)Cc1ccc(C(=O)O)c(OCC)c1)c1ccccc1N1CCCCC1,Delta BG,Rattus norvegicus [2],-43%
CCC(NC(=O)Cc1ccc(C(=O)O)cc1)c1ccccc1N1CCCCC1 (stereo not drawn),Delta BG,Rattus norvegicus [5],-28%
CC(C)CC(NC(=O)Cc1ccc(C(=O)O)cc1)c1ccccc1N1CCCCC1 (stereo not drawn),Delta BG,Rattus norvegicus [2],-30%
CC1CC(C)CN(c2ccc(Cl)cc2C(C)NC(=O)Cc2ccc(C(=O)O)cc2)C1 (stereo not drawn),Delta BG,Rattus norvegicus [6],-20%
CC(NC(=O)Cc1ccc(C(=O)O)cc1)c1cc(Cl)ccc1N1CCCC1 (stereo not drawn),Delta BG,Rattus norvegicus [6],-26%
CC(C)C(NC(=O)Cc1ccc(C(=O)O)cc1)c1ccccc1N1CCCCC1 (stereo not drawn),Delta BG,Rattus norvegicus [5],-18%
CCCC(/N=C(\S)Cc1ccc(C(=O)O)cc1)c1ccccc1N1CCCCC1 (stereo not drawn),Delta BG,Rattus norvegicus [6],-35%
CCOc1cc(CC(=O)NC(C)c2ccccc2N2CCCCC2)ccc1C(=O)O (stereo not drawn),Delta BG,Rattus norvegicus [2],-27%
CCCCCCC(NC(=O)Cc1ccc(C(=O)O)c(OCC)c1)c1ccccc1N1CCCCC1 (stereo not drawn),Delta BG,Rattus norvegicus [1],-21%
CC(NS(=O)(=O)Cc1ccc(C(=O)O)cc1)c1ccccc1N1CCCCC1 (stereo not drawn),Delta BG,Rattus norvegicus [8],Not significant
CC(NC(=O)Cc1ccc(C(=O)O)cc1)c1cc(Cl)ccc1N1CCCCC1C (stereo not drawn),Delta BG,Rattus norvegicus [6],-14%
CC1CC(C)CN(c2ccc(Cl)cc2C(=O)NCCc2ccc(C(=O)O)cc2)C1 (stereo in doubt; 5i),Delta BG,Rattus norvegicus [1]; 1 mg/kg,-11%
CCCC(NC(=O)Cc1ccc(C(=O)O)cc1)c1ccccc1 (stereo not drawn),Delta BG,Rattus norvegicus [6],-18%
O=C(Cc1ccc(C(=O)O)cc1)NCc1cc(Cl)ccc1N1CCCCC1,Delta BG,Rattus norvegicus [6],-37%
CC(NC(=O)Cc1ccc(S(=O)(=O)NC(=O)NC2CCCCC2)cc1)c1ccccc1N1CCCCC1 (stereo not drawn),Delta BG,Rattus norvegicus [7],Not significant
same,Delta BG,Rattus norvegicus [4],-42%
CCOc1cc(CC(=O)NC(CC2CCCC2)c2ccccc2N2CCCCC2)ccc1C(=O)O (stereo not drawn),Delta BG,Rattus norvegicus [2],-17%
CC1CCN(c2ccccc2C(C)NC(=O)Cc2ccc(C(=O)O)cc2)CC1 (stereo not drawn),Delta BG,Rattus norvegicus [1],-27%
same,Delta BG,Rattus norvegicus [6],-46%
CC1CC(C)CN(c2ccc(Cl)cc2C(=O)NCCc2ccc(C(=O)O)cc2)C1 (stereo in doubt; 5h),Delta BG,Rattus norvegicus [1]; 1 mg/kg,-44%
same,ED50,Rattus norvegicus [3]; [10],0.33 mg/kg
same,Delta BG,Rattus norvegicus [5],-29%
O=C(O)c1ccc(CCNC(=O)c2cc(Cl)ccc2N2CCCCCCCCCC2)cc1,Delta BG,Rattus norvegicus [7],Not significant
C=C(C)CC(NC(=O)Cc1ccc(C(=O)O)c(OCC)c1)c1ccccc1N1CCCCC1 (stereo not drawn),Delta BG,Rattus norvegicus [2],-31%
CC1CCCCN1c1ccc(Cl)cc1C(=O)NCCc1ccc(C(=O)O)cc1 (stereo not drawn),Delta BG,Rattus norvegicus [1],-16%
CC(NC(=O)Cc1cccc(C(=O)O)c1)c1ccccc1N1CCCCC1 (stereo not drawn),Delta BG,Rattus norvegicus [9],-12%
O=C(Cc1ccc(C(=O)O)cc1)NC(c1ccccc1N1CCCCC1)C1CCCCC1 (stereo not drawn),Delta BG,Rattus norvegicus [1],-27%
CC(NC(=O)Cc1ccc(C(=O)O)cc1)c1ccc(N2CCCCC2)cc1 (stereo not drawn),Delta BG,Rattus norvegicus [8],Not significant
CCOc1cc(CC(=O)NC(CC2CC2)c2ccccc2N2CCCCC2)ccc1C(=O)O (stereo not drawn),Delta BG,Rattus norvegicus [2],-37%
CC(NC(=O)Cc1ccccc1C(=O)O)c1ccccc1N1CCCCC1 (stereo not drawn),Delta BG,Rattus norvegicus [8],Not significant
CCOc1cc(CC(=O)NC(CC2CCCCC2)c2ccccc2N2CCCCC2)ccc1C(=O)O (stereo not drawn),Delta BG,Rattus norvegicus [2],-23%
CC1CCCN(c2ccc(Cl)cc2C(=O)NCCc2ccc(C(=O)O)cc2)C1 (stereo not drawn),Delta BG,Rattus norvegicus [1],-22%
CCC[C@@H](NC(=O)Cc1ccc(C(=O)O)cc1)c1ccccc1N1CCCCC1,Delta BG,Rattus norvegicus [1],-19%
CCC[C@H](NC(=O)Cc1ccc(C(=O)O)cc1)c1ccccc1N1CCCCC1,Delta BG,Rattus norvegicus [2],-29%
O=C(Cc1ccc(C(=O)O)cc1)NC(Cc1ccccc1)c1ccccc1N1CCCCC1 (stereo not drawn),Delta BG,Rattus norvegicus [6],-27%
CCOc1cc(CC(=O)N[C@H](CC(C)C)c2ccccc2N2CCCCC2)ccc1C(=O)O,Delta BG,Rattus norvegicus [7],Not significant
CCCC(CCCc1ccc(C(=O)O)cc1)c1ccccc1N1CCCCC1 (stereo not drawn),Delta BG,Rattus norvegicus [8],Not significant
CCCC(NC(=O)Cc1ccc(C(=O)O)cc1)c1ccccc1-c1ccccc1 (stereo not drawn),Delta BG,Rattus norvegicus [6],-21%
CCOc1cc(CC(=O)NC(CC2CCCCCC2)c2ccccc2N2CCCCC2)ccc1C(=O)O (stereo not drawn),Delta BG,Rattus norvegicus [5],-19%
CCCC(c1ccccc1N1CCCCC1)N(C)C(=O)Cc1ccc(C(=O)O)cc1 (stereo not drawn),Delta BG,Rattus norvegicus [6],-12%
O=C(O)c1ccc(CCNC(=O)c2cc(Cl)ccc2N2CCCCC2)cc1,Delta BG,Rattus norvegicus [7],Not significant
same,Delta BG,Rattus norvegicus [4],-37%
CCOc1cc(CC(=O)NC(c2ccccc2)c2ccccc2N2CCCCC2)ccc1C(=O)O (stereo not drawn),Delta BG,Rattus norvegicus [2],-22%
same,Delta BG,Rattus norvegicus [5],-40%
CCCC(NC(=O)Cc1ccc(C(=O)O)cc1)c1ccccc1OC (stereo not drawn),Delta BG,Rattus norvegicus [1],-21%
same,Delta BG,Rattus norvegicus [6],-44%
O=C(Cc1ccc(C(=O)O)cc1)NCc1ccccc1N1CCCCC1,Delta BG,Rattus norvegicus [6],-38%
CC(NC(=O)Cc1ccc(C(=O)O)cc1)c1cc(Cl)ccc1N1CCCCC1 (stereo not drawn),Delta BG,Rattus norvegicus [4],-18%
same,Delta BG,Rattus norvegicus [6],-36%
CC(NC(=O)Cc1ccc(C(=O)O)cc1)c1cc(Cl)ccc1N1CCCCCCCC1 (stereo not drawn),Delta BG,Rattus norvegicus [8],Not significant
CC1CCN(c2ccc(Cl)cc2C(=O)NCCc2ccc(C(=O)O)cc2)CC1,Delta BG,Rattus norvegicus [7],Not significant
COc1cc(CCNC(=O)c2cc(Cl)ccc2N2CCCCCCCC2)ccc1C(=O)O,Delta BG,Rattus norvegicus [1],-15%
CCCCCC(NC(=O)Cc1ccc(C(=O)O)c(OCC)c1)c1ccccc1N1CCCCC1 (stereo not drawn),Delta BG,Rattus norvegicus [2],-13%
same,Delta BG,Rattus norvegicus [5],-42%
CC1CCCN(c2ccccc2C(C)NC(=O)Cc2ccc(C(=O)O)cc2)C1 (stereo not drawn),Delta BG,Rattus norvegicus [1],-27%
same,Delta BG,Rattus norvegicus [6],-42%
CC(NC(=O)Cc1ccc(C(=O)O)cc1)c1cc(Cl)ccc1N1CCCCCCC1 (stereo not drawn),Delta BG,Rattus norvegicus [8],Not significant
CN(C)c1ccc(Cl)cc1C(=O)NCCc1ccc(C(=O)O)cc1,Delta BG,Rattus norvegicus [9],-28%
CCOc1cc(CCNC(=O)c2cc(Cl)ccc2N2CCCCCCCC2)ccc1C(=O)O,Delta BG,Rattus norvegicus [1],-16%
COc1ccc(Cl)cc1C(=O)NCCc1ccc(C(=O)O)cc1 [MEGLITINIDE],Delta BG,Rattus norvegicus [1],-9%
same,ED50,Rattus norvegicus [3]; [10],9.4 mg/kg
same,Delta BG,Rattus norvegicus [6],-22%
O=C(O)c1ccc(CCNC(=O)c2cc(Cl)ccc2N2CCCCCCCCC2)cc1,Delta BG,Rattus norvegicus [1],-29%
CC(NC(=O)Cc1ccc(C(=O)O)cc1)c1ccccc1N(C)C (stereo not drawn),Delta BG,Rattus norvegicus [6],-20%
COc1ccc(Cl)cc1C(C)NC(=O)Cc1ccc(C(=O)O)cc1 (stereo not drawn),Delta BG,Rattus norvegicus [6],-14%
O=C(O)c1ccc(CCNC(=O)c2ccccc2N2CCCCCCCC2)cc1,Delta BG,Rattus norvegicus [1],-9%
O=C(Cc1ccc(C(=O)O)cc1)N[C@H](c1ccccc1)c1ccccc1N1CCCCC1,Delta BG,Rattus norvegicus [7],Not significant
CC1CCCN(c2ccc(Cl)cc2C(C)NC(=O)Cc2ccc(C(=O)O)cc2)C1 (stereo not drawn),Delta BG,Rattus norvegicus [6],-34%
COc1ccccc1C(C)NC(=O)Cc1ccc(C(=O)O)cc1 (stereo not drawn),Delta BG,Rattus norvegicus [6],-21%
O=C(Cc1ccc(C(=O)O)cc1)NC(CCc1ccccc1)c1ccccc1N1CCCCC1 (stereo not drawn),Delta BG,Rattus norvegicus [6],-38%
CCOc1cc(CC(=O)NC(Cc2ccccc2)c2ccccc2N2CCCCC2)ccc1C(=O)O (stereo not drawn),Delta BG,Rattus norvegicus [6],-38%
